Assay results reported in ChEMBL document CHEMBL1148965, “Cytotoxic and other metabolites of Aspergillus inhabiting the rhizosphere of Sonoran desert plants” (J Nat Prod, 2004).
The source made the active and inactive calls. The rule behind the calls is not given here.

Columns and labels:
NCI-H460 [1] = assay: Cytotoxicity against human NCI-H460 cells by MTT assay; assay type: functional, cell-based
Outline: (§1)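 Cells were exposed to DMSO-dissolved samples for 72 h in RPMI-1640 with 10% fetal bovine serum. Viability was read by tetrazolium (MTT) colorimetry. IC50 was taken as the concentration giving 50% inhibition of cell proliferation/survival. WI-38 are normal human primary fibroblasts.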

MIA PaCa-2 [2] = assay: Cytotoxicity against human MIAPaCa2 cells by MTT assay; assay type: functional, cell-based; outline: as §1
SF-268 [3] = assay: Cytotoxicity against human SF268 cells by MTT assay; assay type: functional, cell-based; outline: as §1
[4] = Cytotoxicity against human WI38 cells by MTT assay; assay type: cell-based; details: WI-38; outline: as §1
MCF7 [5] = assay: Cytotoxicity against human MCF7 cells by MTT assay; assay type: functional, cell-based; outline: as §1
SF-268 [6] = assay: Cytotoxicity against human SF268 cells at 10 ug/mL by MTT assay; assay type: functional, cell-based
MIA PaCa-2 [7] = assay: Cytotoxicity against human MIAPaCa2 cells at 10 ug/mL by MTT assay; assay type: functional, cell-based
NCI-H460 [8] = assay: Cytotoxicity against human NCI-H460 cells at 10 ug/mL by MTT assay; assay type: functional, cell-based
MCF7 [9] = assay: Cytotoxicity against human MCF7 cells at 10 ug/mL by MTT assay; assay type: functional, cell-based
[10] = Cytotoxicity against human WI38 cells at 10 ug/mL by MTT assay; assay type: cell-based; details: wi-38

Structure (SMILES)	IC50 (NCI-H460 [1]) [µM]	IC50 (MIA PaCa-2 [2]) [µM]	IC50 (SF-268 [3]) [µM]	IC50 [4] [µM]	IC50 (MCF7 [5]) [µM]	Activity (SF-268 [6])	Activity (MIA PaCa-2 [7])	Activity (NCI-H460 [8])	Activity (MCF7 [9])	Activity [10]
C[C@H]1CCCC(O)CC(=O)c2c(O)cc(O)cc2CC(=O)O1 (stereo not given in full)	2.1	3.3	4.1	11.6	2					
COC1CCC[C@H](C)OC(=O)Cc2cc(O)cc(O)c2C(=O)C1 (stereo not given in full)	0.9	1.2	0.9	1.7	0.6					
C=C(C)C1(O)OC(=O)C=C1OC (stereo not given) [PENICILLIC ACID]	5.8	8	20	57.5	12.8					
C=CC(C)(C)c1[nH]c2ccccc2c1C1=C(O)C(=O)C(c2c[nH]c3ccccc23)=C(CC=C(C)C)C1=O [TERREQUINONE A]	5.6	5.4	13.9		6.8					
C[C@H]1CCC/C=C/C(=O)c2c(O)cc(O)cc2CC(=O)O1 [DEHYDROCURVULARIN]	1.1	1.9	2.5	3.6	1.3					
C=CC(C)(C)[C@]12CC3C(=O)Nc4ccccc4C(=O)N3[C@H]1N(C(C)=O)c1ccccc12 (stereo not given in full)						inactive	inactive	inactive	inactive	Non-toxic
COC1=CC(=O)C[C@](C)(O)[C@H]1O (relative stereo)						inactive	inactive	inactive	inactive	Non-toxic
C/C=C/C1=CC(=O)[C@](C)(/C=C/C=C/CC)O1	5.5	6.3	6.8		11.7					
COC1=CC(=O)OC1(O)C(C)C (stereo not given)						inactive	inactive	inactive	inactive	Non-toxic
COCC(C)C1(O)OC(=O)C=C1OC (stereo not given)						inactive	inactive	inactive	inactive	Non-toxic
COc1cccc2c1C(=O)c1c(O)c3c(c(O)c1C2=O)C[C@@](O)(C(=O)CO)C[C@@H]3O[C@H]1C[C@H](N)[C@H](O)[C@H](C)O1 [DOXORUBICIN]	0.01			0.3						
CC/C=C/C=C/[C@]1(C)OC(CC(C)O)=CC1=O (stereo not given in full) [TERREFURANONE]						inactive	inactive	inactive	inactive	Non-toxic
